Only some compounds are listed: those with a hit (about 1.8% of all), similar ones and a draw of the others.
MT1-MMP act inh: inhibitors of human MT1-MMP activation; P50281; HT1080 RFP-PRO-GFP cells, GFP/RFP ratio fluorescence, overnight; percent of plate control window, DMSO zero; GFP/RFP ratio change, % at 20 µM; 0.061% of 360,000 active; AID 651647;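 active = GFP/RFP ratio change of at least 30% with cell ATP level not reduced by more than half and red fluorescence within 50% of control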
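Material: RFP-PRO-GFP reporter HT1080 cells. Dosing: single-point 20 µM compound, 1% DMSO. Controls: DMSO and RFP-L50D-GFP cell wells. Timing: cells overnight before dosing, compound overnight, 37 °C, 5% CO2. Measure: GFP/RFP fluorescence ratio.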
eIF4H FP inh: inhibitors of RNA binding by human eIF4H; eIF4H fluorescence polarization binding assay; 0.94% of 290,000 active; inhibition, % at 35 µM; AID 2012; Q15056;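 also: calls also rest on retests at 20 µM and on dose response follow-up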
SKN-1 inh: blocks SKN-1 activity in C. elegans; 0.49% of 360,000 active; C. elegans VP596 Pgst-4::GFP/RFP ratio, acrylamide-induced, 24 h; AID 624304; inhibition, % at 21.8 µM;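 active = interference check ratio from 0.5 to 1.5 plus GFP to RFP signal ratio inhibition reaching or exceeding a fixed threshold, cut at about 30% in these data, passing the limit was not always enough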
PABP FP inh: PABP-poly(A) binding inhibition; PABP-poly(A) RNA binding, fluorescence polarization; P11940; calls only at 35 µM; AID 2014; 1% of 290,000 active;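 also: calls also rest on retests at 20 µM and on dose response follow-up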
MLLE-PAM2 inh: blocks PAM2 peptide binding to the PABP1 MLLE domain. 0.36% of 360,000 active. AID 588489. inhibition, % at 20 µM. GST-MLLE / FITC-PAM2 fluorescence polarization; in the data active = inhibition above about 35%, passing the limit was not always enough;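 also: plate controls were DMSO wells with GST-MLLE for no effect and wells lacking GST-MLLE protein for full effect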
Numbers without * were called inactive. Unless noted, no rule for the calls is given here.

How did N#Cc1c(-c2cccc(Br)c2)cc(-c2ccco2)[nH]c1=O do in these assays?
MT1-MMP act inh: -43; eIF4H FP inh: 76; SKN-1 inh: 2; PABP FP inh: inactive; MLLE-PAM2 inh: -3

How did O=C(NN=C1CCN(Cc2ccccc2)CC1)c1cc2ccccc2cc1O do in these assays?
MT1-MMP act inh: 9; eIF4H FP inh: 97*; SKN-1 inh: -2; PABP FP inh: active; MLLE-PAM2 inh: 4

What do the screens show for `O=[N+]([O-])c1ccc(/C([O-])=C(/C(=S)NCc2ccco2)[n+]2ccccc2)cc1`?
MT1-MMP act inh: 1; eIF4H FP inh: 84; SKN-1 inh: 4; PABP FP inh: inactive; MLLE-PAM2 inh: -46

Results for COCCCN1CN(S(=O)(=O)c2ccc(Cl)cc2)c2nc3ccccc3nc21 ?
MT1-MMP act inh: -3; eIF4H FP inh: 50*; SKN-1 inh: 3; PABP FP inh: active; MLLE-PAM2 inh: 16

Results for O=C1CCCCN1CCC(=O)N1CCCC(N2CCN(c3ccccc3)CC2)C1 (stereo unspecified) ?
MT1-MMP act inh: -2; SKN-1 inh: 0; MLLE-PAM2 inh: 7

How did C=C(C)C(=O)Nc1ccc2c(c1)OCCOCCOCCO2 do in these assays?
MT1-MMP act inh: 0; eIF4H FP inh: 90*; SKN-1 inh: 12; PABP FP inh: active; MLLE-PAM2 inh: 1

Results for O=C(/C=C\Nc1ccc2c(c1)OCO2)c1cccs1 ?
MT1-MMP act inh: -9; eIF4H FP inh: 1; SKN-1 inh: 30; PABP FP inh: inactive; MLLE-PAM2 inh: -10

What do the screens show for `CC(=O)Nc1ccc(C(=O)CN2C(=O)NC3(CCCc4ccccc43)C2=O)c(F)c1` (stereo unspecified)?
MT1-MMP act inh: 2; SKN-1 inh: 16; MLLE-PAM2 inh: 1

What do the screens show for `O=C(Nc1ccccc1)c1cnc[nH]1`?
MT1-MMP act inh: 0; eIF4H FP inh: 12; SKN-1 inh: 31*; PABP FP inh: inactive; MLLE-PAM2 inh: 5

How did O=C(CSS(=O)(=O)O)N1CCN(C(=O)c2ccoc2)CC1 do in these assays?
MT1-MMP act inh: -1; eIF4H FP inh: -10; SKN-1 inh: -6; PABP FP inh: inactive; MLLE-PAM2 inh: 15

Results for CN(C)Cc1c(O)c(Cl)cc2c3c(c(=O)oc12)CCCC3 ?
MT1-MMP act inh: -2; eIF4H FP inh: 64*; SKN-1 inh: -15; PABP FP inh: active; MLLE-PAM2 inh: 10

How did COc1cc(/C=C/C(C)=NNc2ccccc2)ccc1O do in these assays?
MT1-MMP act inh: -3; SKN-1 inh: 1; MLLE-PAM2 inh: 2

How did CSc1ccc(/C=N/NC(=O)CN2CCN(Cc3ccc(Cl)cc3)CC2)cc1 do in these assays?
MT1-MMP act inh: 3; eIF4H FP inh: 0; SKN-1 inh: -11; PABP FP inh: inactive; MLLE-PAM2 inh: 0

Results for O=C(CSc1nc(Cc2ccccc2)nc2ccccc12)Nc1ccc2c(c1)OCCO2 ?
MT1-MMP act inh: -8; eIF4H FP inh: 5; SKN-1 inh: 2; PABP FP inh: inactive; MLLE-PAM2 inh: 38*

What do the screens show for `COc1cccc(-c2cnc3c(NC(C)=O)cc(-c4cccc(C(=O)NCCO)c4)cn23)c1`?
MT1-MMP act inh: 4; SKN-1 inh: 2; MLLE-PAM2 inh: -5

Results for CC(CS(=O)(=O)c1ccc2c(c1)NC(=O)CS2)C(=O)NCc1ccccc1Cl (stereo unspecified) ?
MT1-MMP act inh: -7; eIF4H FP inh: 67; SKN-1 inh: 3; PABP FP inh: active; MLLE-PAM2 inh: -28

How did Cc1ccc(O)c(-c2cc(-c3cccc(F)c3)n[nH]2)c1 do in these assays?
MT1-MMP act inh: 7; eIF4H FP inh: -4; SKN-1 inh: 37*; PABP FP inh: inactive; MLLE-PAM2 inh: 0

Results for N#Cc1ccccc1OCC(=O)NCc1ccccc1CN1CCCC1 ?
MT1-MMP act inh: -1; SKN-1 inh: -7; MLLE-PAM2 inh: -2

Results for CC(=O)c1ccc2c(c1)Nc1ccccc1S2 ?
MT1-MMP act inh: 1; eIF4H FP inh: 67*; SKN-1 inh: 7; PABP FP inh: active; MLLE-PAM2 inh: 7

How did Nc1nonc1C(=O)N/N=C/c1ccc(-c2cccc(C(=O)O)c2)o1 do in these assays?
eIF4H FP inh: 55*; PABP FP inh: inactive

Results for CCOc1cc([C@@H]2C[C@H]3CN(c4ccccc4)C(=O)[C@]34CCCN24)ccc1OC ?
MT1-MMP act inh: -8; eIF4H FP inh: 57*; SKN-1 inh: -2; PABP FP inh: inactive; MLLE-PAM2 inh: -30

How did COCCOC(=O)c1[nH]c2c(c1C)C(=O)CC(c1ccccc1)C2 (stereo unspecified) do in these assays?
MT1-MMP act inh: 7; eIF4H FP inh: -5; SKN-1 inh: 16; PABP FP inh: inactive; MLLE-PAM2 inh: 11

How did OC(c1ccc(-c2ccccc2)cc1)c1ncc(-c2ccccc2F)[nH]1 (stereo unspecified) do in these assays?
MT1-MMP act inh: 1; SKN-1 inh: -1; MLLE-PAM2 inh: -6

Results for CC(NS(=O)(=O)c1ccc2c(c1)oc(=O)n2C)c1ccccc1 (stereo unspecified) ?
MT1-MMP act inh: -25; eIF4H FP inh: 91; SKN-1 inh: 13; PABP FP inh: active; MLLE-PAM2 inh: 6

Results for COc1ccc(-n2ccnc(SCC(=O)NC3CCCC3)c2=O)cc1 ?
MT1-MMP act inh: 5; eIF4H FP inh: -1; SKN-1 inh: 13; PABP FP inh: inactive; MLLE-PAM2 inh: 41*

How did COCCn1c(C)cc(C(=O)CN2C(=O)C(=O)N(CCC3=CCCCC3)C2=O)c1C do in these assays?
MT1-MMP act inh: -2; SKN-1 inh: -1; MLLE-PAM2 inh: 10

What do the screens show for `CCN(c1cccc(C)c1)S(=O)(=O)c1ccc(-c2cc(C)no2)s1`?
MT1-MMP act inh: 0; eIF4H FP inh: 88*; SKN-1 inh: 17; PABP FP inh: inactive; MLLE-PAM2 inh: -4

Results for COc1ccc(NC(=O)CSc2[nH]c(=O)cc(C)c2C#N)cc1OC ?
MT1-MMP act inh: 9; eIF4H FP inh: -4; SKN-1 inh: 2; PABP FP inh: inactive; MLLE-PAM2 inh: 1

What do the screens show for `Cc1cc(C)c(OCC(=O)OCC(=O)NNC(=O)c2ccccc2F)c(C)c1`?
MT1-MMP act inh: -2; SKN-1 inh: -3; MLLE-PAM2 inh: 12

Results for Cc1cccn2c(=O)c(C=O)c(N3CC(C)OC(C)C3)nc12 (stereo unspecified) ?
MT1-MMP act inh: -1; eIF4H FP inh: -2; SKN-1 inh: 3; PABP FP inh: inactive; MLLE-PAM2 inh: 2

What do the screens show for `N#CCc1nn2c(-c3ccccc3)ccnc2c1C#N`?
MT1-MMP act inh: 2; eIF4H FP inh: 5; SKN-1 inh: 43*; PABP FP inh: inactive; MLLE-PAM2 inh: -22

What do the screens show for `O=C(Nc1ccccc1F)NC1CCN(Cc2nnnn2Cc2ccc(F)cc2)CC1`?
MT1-MMP act inh: 0; eIF4H FP inh: 6; SKN-1 inh: -3; PABP FP inh: inactive; MLLE-PAM2 inh: 5
